Where no end group is shown, it is not given here.
Assays:
PscE–PscG heterodimer = biological target: T1, PscE–PscG heterodimer (Pseudomonas aeruginosa, UniProt P95435); test: Fluorescence polarization competitive binding assay
T1 sequence (P95435 1-115): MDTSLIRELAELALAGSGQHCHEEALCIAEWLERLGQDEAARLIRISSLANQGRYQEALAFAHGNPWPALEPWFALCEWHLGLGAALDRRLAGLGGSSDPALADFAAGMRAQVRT
T1 sequence (Q9I317 1-67 partner): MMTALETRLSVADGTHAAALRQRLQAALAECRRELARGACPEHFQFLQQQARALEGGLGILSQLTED

[1] = test system: J774A.1 cells infected with PAO1; test: LDH release assay, PAO1-infected macrophages; format: cell-based, mouse; details: different concentrations, MOI 8, 5 h
[2] = test system: intracellular PAO1 in J774A.1 cells; test: Quantification of intracellular bacteria in macrophages; format: cell-based, Pseudomonas aeruginosa; details: different concentrations; gentamicin at 2 h postinfection
In short: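 J774A.1 cells were seeded at 5 × 10^4 per well, grown 24 h and switched to serum-free medium 1 h before infection with mid-exponential PAO1 at MOI 8. Cells were infected 2 h with test compound (0–100 μM, 2% DMSO), washed, and exposed to gentamicin (50 μg/mL) for 2 h. Lysates were plated for intracellular counts, normalised to mock-treated infected cells; mean ± SD, three experiments.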

[3] = test system: PAO1 in the bronchoalveolar lavage; test: Bacterial burden in bronchoalveolar lavage of PAO1-infected mice; format: in vivo, mouse; details: single dose 100 μM at the time of infection; sampled 18 h postinfection
In short: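 Female 6-week-old C57BL/6J mice were lightly anaesthetised with inhaled sevoflurane and given PAO1 intranasally (1 × 10^7 CFU in 20 μL PBS). Test compound (100 μM, 1% DMSO) was given with the inoculum; PBS with 1% DMSO served as mock treatment. At 18 h the animals were killed. Lavage was plated for counts. Lungs were formalin-fixed, paraffin-embedded, H&E-stained and scored by degree of inflammation.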

[4] = test system: secretion of ExoS by PAO1; test: Inhibition of T3SS-mediated effector secretion; format: cell-based, Pseudomonas aeruginosa; details: 100 μM; PAO1 grown under low-calcium conditions
In short: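 To induce the T3SS, overnight PAO1 was diluted to OD600 0.3 in LB containing 5 mM EGTA and 20 mM MgCl2, with test compound, then shaken gently 3–4 h to OD 1.5. Controls were LB with 2% DMSO, and EGTA/MgCl2 medium with 2% DMSO. Supernatant proteins were TCA-precipitated (10%, 2 h on ice). Secreted and total ExoS were immunoblotted and measured by densitometry as % secreted of total; mean ± SD, three experiments.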

[5] = biological target: T2, preformed PscE–PscG heterodimer (Pseudomonas aeruginosa, UniProt Q9I317 1-67; P95435 1-115); test: ITC
T2 sequence (looked up) 1: T1 sequence (Q9I317 1-67 partner)
T2 sequence (looked up) 2: T1 sequence (P95435 1-115)

[6] = biological target: T2, preformed PscE–PscG heterodimer; test: fluorescence polarisation
PscG = biological target: T3, PscG (Pseudomonas aeruginosa, UniProt P95435 1-115); test: fluorescence polarisation
T3 sequence (looked up): T1 sequence (P95435 1-115)

[7] = biological target: T2, preformed PscE–PscG heterodimer; test: fluorescence polarisation; remark: listed apart in the source

With `CC(Oc1ccc(Cl)cc1Cl)C(=O)NCc1ccc2c(c1)OCO2` (stereo not drawn) [MBX-1641] the “competition with FAM-PscF69–85 for PscE–PscG binding (result in words)” value (“competition” for short) (PscE–PscG heterodimer) was “no effect”, the “inhibition of Pseudomonas-aeruginosa-induced cell lysis (LDH release), in words” value [1] was “inhibited” and the “inhibition of intracellular bacterial survival / proliferation of PAO1” value [2] was “inhibited”. For the same molecule, the “bacterial burden in the bronchoalveolar lavage” value [3] was “reduced bacterial burden”.

In the case of `C[C@H]1COC2=C1C(=O)C(=O)c1c2ccc2c1CCCC2(C)C` [crpTSN, cryptotanshinone], the “effect on secretion of ExoS” value [4] is reported as “no inhibitory activity”, the “competition” value (PscE–PscG heterodimer) is reported as “inactive” and the “inhibition of Pseudomonas-aeruginosa-induced cell lysis (LDH release), in words” value [1] is reported as “inactive”.

For `Cc1coc2c1C(=O)C(=O)c1c-2ccc2c1CCCC2(C)C` [tanshinone 2A], the “competition” value (PscE–PscG heterodimer) was “inactive”.

B1: PscF^69–85 (peptide, UniProt P95434 69-85, looked up)
peptide: TVTRALRDLMQGILQKI
Work on B1 yielded a Kd [5] of 51.5 nM and an IC50 [6] of 4320 nM.

B2: ^FAMPscF^69–85 (peptide, UniProt P95434 69-85, looked up)
peptide: TVTRALRDLMQGILQKI
modifications: also: fluorescein (FAM) label
For B2, the Kd (PscG) was 10800 nM and the Kd [7] was 52 nM.

Source: article PMC6662154 (ACS Central Science, 2019)
